Measured values taken from ChEMBL document CHEMBL1157420, “2-phenyl-4-piperazinylbenzimidazoles: orally active inhibitors of the gonadotropin releasing hormone (GnRH) receptor” (Bioorg Med Chem, 2008).
≈ marks a conversion by molar mass, not a printed value.

Columns and labels:
[1] = biological target: T1, Gonadotropin-releasing hormone receptor (Homo sapiens) (UniProt P30968); assay: Displacement of [125I]-(D-Trp6)LHRH from human recombinant GnRH receptor at 10 uM
T1 sequence (whole entry): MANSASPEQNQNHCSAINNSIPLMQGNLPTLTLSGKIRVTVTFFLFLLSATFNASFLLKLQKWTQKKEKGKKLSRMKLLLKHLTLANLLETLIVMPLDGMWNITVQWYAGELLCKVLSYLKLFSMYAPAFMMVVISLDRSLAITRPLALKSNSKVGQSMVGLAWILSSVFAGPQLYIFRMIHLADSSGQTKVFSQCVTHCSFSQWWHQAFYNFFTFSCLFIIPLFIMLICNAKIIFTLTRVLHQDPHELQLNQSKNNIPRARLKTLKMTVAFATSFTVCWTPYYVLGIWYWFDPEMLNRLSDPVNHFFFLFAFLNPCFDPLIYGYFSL
Method in brief: (§1)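 Membranes from recombinant cells expressing human or rat GnRH receptor, made in 25 mM Tris-Cl pH 7.4 with 0.1% sodium azide and 0.1% BSA. 50 μg protein incubated with about 50,000 cpm 125I-(D-Trp6)-LHRH for 2 h at 4 °C, with increasing unlabeled competitor. Filtered on BSA-presoaked glass-fiber filters, washed twice, counted by gamma counter. Percent inhibition and IC50 derived.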

[2] = biological target: T2, Gonadotropin-releasing hormone receptor (Rattus norvegicus, UniProt P30969); assay: Displacement of [125I]-(D-Trp6)LHRH from rat recombinant GnRH receptor; method in brief: as §1
T2 sequence (P30969 whole entry): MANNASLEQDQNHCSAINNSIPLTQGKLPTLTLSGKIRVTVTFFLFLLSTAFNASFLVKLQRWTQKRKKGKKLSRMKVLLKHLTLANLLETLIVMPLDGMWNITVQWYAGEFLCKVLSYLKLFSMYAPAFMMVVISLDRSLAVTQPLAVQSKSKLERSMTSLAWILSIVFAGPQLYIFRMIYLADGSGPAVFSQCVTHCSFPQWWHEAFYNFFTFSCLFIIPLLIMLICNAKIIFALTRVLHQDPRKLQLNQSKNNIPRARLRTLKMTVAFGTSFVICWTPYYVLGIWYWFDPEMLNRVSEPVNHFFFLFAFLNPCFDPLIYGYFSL

[3] = biological target: T3, Gonadotropin-releasing hormone receptor (Homo sapiens, UniProt P30968); assay: Displacement of [125I]-(D-Trp6)LHRH from human recombinant GnRH receptor; method in brief: as §1
T3 sequence (P30968 whole entry): T1 sequence (whole entry)

[4] = biological target: T4, 5-hydroxytryptamine receptor 1D (Homo sapiens, UniProt P28221); assay: Binding affinity to human 5HT1D receptor
T4 sequence (P28221 whole entry): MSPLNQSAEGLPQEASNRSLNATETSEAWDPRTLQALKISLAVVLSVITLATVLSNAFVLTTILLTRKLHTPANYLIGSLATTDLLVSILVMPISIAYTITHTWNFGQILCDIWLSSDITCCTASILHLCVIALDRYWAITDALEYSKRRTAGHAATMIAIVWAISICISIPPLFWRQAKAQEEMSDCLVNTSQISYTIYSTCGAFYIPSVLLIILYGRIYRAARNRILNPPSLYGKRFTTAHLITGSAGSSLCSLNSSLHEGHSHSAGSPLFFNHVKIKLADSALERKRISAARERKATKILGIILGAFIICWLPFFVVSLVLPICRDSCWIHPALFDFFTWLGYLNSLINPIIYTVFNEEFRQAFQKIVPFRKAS

[5] = biological target: T5, 5-hydroxytryptamine receptor 1A (Homo sapiens, UniProt P08908); assay: Binding affinity to human 5HT1A receptor; details: read-out: Ki
T5 sequence (P08908 whole entry): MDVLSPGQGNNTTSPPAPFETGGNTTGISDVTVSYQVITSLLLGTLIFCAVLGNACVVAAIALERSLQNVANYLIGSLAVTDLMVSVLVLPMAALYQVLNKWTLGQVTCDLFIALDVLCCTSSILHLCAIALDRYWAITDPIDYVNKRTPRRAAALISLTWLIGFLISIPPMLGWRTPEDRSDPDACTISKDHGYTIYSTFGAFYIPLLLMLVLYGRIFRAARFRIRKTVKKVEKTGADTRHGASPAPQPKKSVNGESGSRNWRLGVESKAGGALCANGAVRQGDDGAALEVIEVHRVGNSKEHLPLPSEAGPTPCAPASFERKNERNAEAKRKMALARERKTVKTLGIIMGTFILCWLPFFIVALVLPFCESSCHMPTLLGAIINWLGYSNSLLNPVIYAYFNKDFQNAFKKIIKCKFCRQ

[6] = biological target: T2, Gonadotropin-releasing hormone receptor; assay: Antagonist activity at […] GnRH receptor in CO2 asphyxiated rat primary pituitary cells assessed as reduction in (D-Trp6)LHRH-induced LH release; type: functional, cell-based, Pituitary gland cell
Method in brief: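 Anterior pituitaries from adult rats were minced, dissociated and plated at 30,000 cells/well in DMEM with 25 mM Hepes and 10% FBS, then cultured 72 h at 37 °C, 5% CO2. After washing, cells were treated 3 h in 0.1% BSA medium with an antagonist dose response plus an ED50 concentration of D-Trp6-LHRH. LH in medium measured by RIA; cell toxicity checked by CellTiter-Glo.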

[7] = biological target: T3, Gonadotropin-releasing hormone receptor; assay: Antagonist activity at human recombinant GnRH receptor assessed as reduction in (D-Trp6)LHRH-induced myo-(1,2)-[3H]inositol production; type: functional
Method in brief: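 Recombinant cells expressing human GnRH receptor, pre-labeled with myo-(1,2)-3H-inositol, incubated 1 h in medium with lithium chloride and D-Trp6-LHRH, with or without antagonist. Cells then lysed and labeled inositol phosphates separated from inositol by […] and counted. Run in triplicate, repeated in three independent experiments; IC50 derived.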

[8] = biological target: T6, 5-hydroxytryptamine receptor 1B (Homo sapiens, UniProt P28222); assay: Binding affinity to human 5HT1B receptor
T6 sequence (P28222 whole entry): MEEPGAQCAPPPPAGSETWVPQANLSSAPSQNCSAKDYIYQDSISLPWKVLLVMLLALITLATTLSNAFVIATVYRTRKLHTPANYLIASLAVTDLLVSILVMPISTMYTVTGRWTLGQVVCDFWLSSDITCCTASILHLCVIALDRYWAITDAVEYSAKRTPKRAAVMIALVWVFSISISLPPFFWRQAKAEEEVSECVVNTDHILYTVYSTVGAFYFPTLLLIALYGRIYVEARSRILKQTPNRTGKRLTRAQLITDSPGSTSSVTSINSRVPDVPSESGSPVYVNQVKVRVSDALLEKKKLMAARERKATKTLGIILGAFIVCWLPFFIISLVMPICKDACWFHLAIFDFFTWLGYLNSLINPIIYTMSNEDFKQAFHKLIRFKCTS

[9] = biological target: T7, 5-hydroxytryptamine receptor 1A (Homo sapiens) (UniProt P08908); assay: Binding affinity to 5HT1A receptor at 10 uM
T7 sequence (whole entry): T5 sequence (P08908 whole entry)

[10] = biological target: T8, Alpha-1A adrenergic receptor (Homo sapiens) (UniProt P35348); assay: Binding affinity to alpha1 adrenergic receptor at 10 uM
T8 sequence (whole entry): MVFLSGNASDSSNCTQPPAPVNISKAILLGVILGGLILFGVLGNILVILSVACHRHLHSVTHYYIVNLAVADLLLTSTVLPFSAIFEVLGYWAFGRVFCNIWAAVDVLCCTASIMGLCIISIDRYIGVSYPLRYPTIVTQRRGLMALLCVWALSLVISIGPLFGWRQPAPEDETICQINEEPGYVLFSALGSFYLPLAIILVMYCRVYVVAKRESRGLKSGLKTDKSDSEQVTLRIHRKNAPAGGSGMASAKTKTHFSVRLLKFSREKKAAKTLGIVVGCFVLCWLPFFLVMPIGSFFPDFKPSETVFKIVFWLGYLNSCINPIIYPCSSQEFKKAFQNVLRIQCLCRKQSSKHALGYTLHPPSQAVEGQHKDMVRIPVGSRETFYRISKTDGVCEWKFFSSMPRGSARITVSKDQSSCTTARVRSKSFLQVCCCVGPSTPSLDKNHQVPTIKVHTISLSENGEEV

[11] = biological target: T4, 5-hydroxytryptamine receptor 1D; assay: Binding affinity to human 5HT1D receptor at 1000 nM
[12] = biological target: T6, 5-hydroxytryptamine receptor 1B; assay: Binding affinity to human 5HT1B receptor at 1000 nM
[13] = Cmax in rat at 10 mg/kg, po; type: ADME, organism-based; set-up: dose 10 mg/kg, route oral; details: in vivo
[14] = Membrane permeability by PAMPA assay; type: ADME; details: read-out: permeability
[15] = Half life in rat plasma at 10 mg/kg, po; type: ADME, organism-based; set-up: dose 10 mg/kg, route oral
[16] = Half life in rat plasma at 1.0 mg/kg, iv; type: ADME, organism-based; set-up: dose 1 mg/kg, route intravenous
[17] = AUC (0 to infinity) in rat at 1.0 mg/kg, iv; type: ADME, organism-based; set-up: time infinity, dose 1 mg/kg, route intravenous; details: plasma
[18] = Tmax in rat at 10 mg/kg, po; type: ADME, organism-based; set-up: dose 10 mg/kg, route oral; details: in vivo
[19] = Solubility of compound at pH 7.4; type: physicochemical; details: buffer
[20] = AUC (0 to infinity) in rat at 10 mg/kg, po; type: ADME, organism-based; set-up: dose 10 mg/kg, route oral, time infinity; details: plasma
[21] = Volume of distribution at steady state in rat at 1.0 mg/kg, iv; type: ADME, organism-based; set-up: dose 1 mg/kg, route intravenous; details: in vivo, read-out: Vdss
[22] = Bioavailability in rat at 10 mg/kg, po; type: ADME, organism-based; details: in vivo
[23] = Plasma clearance in rat at 1.0 mg/kg, iv; type: ADME, organism-based; set-up: dose 1 mg/kg, route intravenous
[24] = Metabolic stability in rat liver microsomes assessed as half life; type: ADME, Microsome

SMILES | Activity [1] [%] | IC50 [2] [nM] | IC50 [3] [nM] | IC50 [7] [nM] | also measured
Cn1c(C(F)(F)F)nc2c(N3CCN(CCOc4cccc5[nH]c(=S)[nH]c45)CC3)cccc21 | 8 | – | – | – | –
FC(F)(F)C(F)(F)c1nc2c(N3CCN(CCOc4cccc5[nH]c(=S)[nH]c45)CC3)cccc2[nH]1 | – | > 100000 | 6300 | – | –
O=c1[nH]c2cccc(N3CCN(CCOc4cccc5nc(C(F)(F)F)[nH]c45)CC3)c2[nH]1 | 8 | – | – | – | –
O=c1[nH]c2cccc(N3CCN(CCOc4cccc5[nH]c(=S)[nH]c45)CC3)c2[nH]c1=O | 9 | – | – | – | –
FC(F)(F)c1nc2c(N3CCN(CCOc4cccc5nc(C(F)(F)F)[nH]c45)CC3)cccc2[nH]1 | – | 15000 | 1500 | 9200 | Ki [4]: 0.55 nM; Ki [5]: 19 nM; IC50 [6]: 83000 nM; Ki [8]: 60 nM
FC(F)(F)c1nc2c(N3CCN(CCOc4cccc5[nH]c(=S)[nH]c45)CC3)cccc2[nH]1 | – | 21000 | 790 | 4500 | Ki [5]: 2.8 nM; IC50 [6]: 76000 nM; inhibition [11]: 67%; inhibition [12]: 67%
FC(F)(F)c1nc2c(N3CCN(CCc4cccc5nc(C(F)(F)F)[nH]c45)CC3)cccc2[nH]1 | 26 | – | – | – | –
Cc1nc2c(N3CCN(CCOc4cccc5[nH]c(=S)[nH]c45)CC3)cccc2[nH]1 | 10 | – | – | – | –
S=c1[nH]c2cccc(OCCN3CCN(c4cccc5[nH]cnc45)CC3)c2[nH]1 | 5 | – | – | – | –
FC(F)(F)c1nc2c(N3CCN(CCOc4ccc5[nH]c(=S)[nH]c5c4)CC3)cccc2[nH]1 | – | – | 4500 | – | –
FC(F)(F)c1nc2cccc(OCCN3CCN(c4cccc5[nH]c(=S)[nH]c45)CC3)c2[nH]1 | 42 | – | – | – | –
Cn1c(C(F)(F)F)nc2c(N3CCN(CCOc4cccc5[nH]c(C(F)(F)F)nc45)CC3)cccc21 | 5 | – | – | – | –

The next lines start with results.

Activity [1] [%] | IC50 [2] [nM] | IC50 [3] [nM] | IC50 [7] [nM] | SMILES | also measured
47 | – | – | – | Cc1cccc(-c2nc3c(N4CCN(CCOc5cccc6[nH]c(=S)[nH]c56)CC4)cccc3[nH]2)c1 | –
– | – | 11000 | – | S=c1[nH]c2cccc(OCCN3CCN(c4cccc5[nH]c(-c6ccccc6)nc45)CC3)c2[nH]1 | –
– | 110 | 6.2 | 14 | CC(C)(C)c1ccc(-c2nc3c(N4CCN(Cc5cccc6[nH]c(=S)[nH]c56)CC4)cccc3[nH]2)cc1 | Activity [9]: 5%; IC50 [6]: 240 nM; Activity [10]: 7%
– | 32 | 5.5 | 9.4 | CC(C)(C)c1ccc(-c2nc3c(N4CCN(Cc5c[nH]c(=O)[nH]c5=O)CC4)cccc3[nH]2)cc1 | Cmax [13]: 19 ng/mL; Papp [14]: 0.6 ×10⁻⁶ cm/s; IC50 [6]: 41 nM; half-life [15]: 5.8 h; half-life [16]: 3.5 h; AUC(0-inf) [17]: 355 ng·h/mL; Tmax [18]: 1.8 h; solubility [19]: 25 µg/mL (≈ 54.5 µM); AUC(0-inf) [20]: 200 ng·h/mL; Vd [21]: 3.1 L/kg; bioavailability [22]: 5%; clearance [23]: 47 mL/min/kg; half-life [24]: 0.5 h
– | 3900 | 120 | 640 | CCc1ccc(-c2nc3c(N4CCN(CCOc5cccc6[nH]c(=S)[nH]c56)CC4)cccc3[nH]2)cc1 | –
– | 680 | 8.7 | 63 | CC(C)(C)c1ccc(-c2nc3c(N4CCN(Cc5cccc6[nH]c(=O)[nH]c56)CC4)cccc3[nH]2)cc1 | IC50 [6]: 1500 nM
